The source of these data is PubChem BioAssay.

The nature of experiment [1]: reducers of endogenous Her2 protein level, primary screen, SKBR3 breast tumor cells, AlphaScreen, ATP viability (AID 461).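 As to Her2 level: lower value means less Her2 protein in the cells.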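 As to viability: percent of carrier control wells set as 100% viability.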 To be noted: 18-24 h, measured here: SKBR3 viability, ATP luminescence, at 10 µM.
Experiment [2] deals with Receptor tyrosine-protein kinase erbB-2 (Homo sapiens) (UniProt P04626). The description is as above. The note with it: 18-24 h, at 10 µM, stronger effect = lower value.
Receptor tyrosine-protein kinase erbB-2 (Homo sapiens), sequence (P04626 whole entry, looked up): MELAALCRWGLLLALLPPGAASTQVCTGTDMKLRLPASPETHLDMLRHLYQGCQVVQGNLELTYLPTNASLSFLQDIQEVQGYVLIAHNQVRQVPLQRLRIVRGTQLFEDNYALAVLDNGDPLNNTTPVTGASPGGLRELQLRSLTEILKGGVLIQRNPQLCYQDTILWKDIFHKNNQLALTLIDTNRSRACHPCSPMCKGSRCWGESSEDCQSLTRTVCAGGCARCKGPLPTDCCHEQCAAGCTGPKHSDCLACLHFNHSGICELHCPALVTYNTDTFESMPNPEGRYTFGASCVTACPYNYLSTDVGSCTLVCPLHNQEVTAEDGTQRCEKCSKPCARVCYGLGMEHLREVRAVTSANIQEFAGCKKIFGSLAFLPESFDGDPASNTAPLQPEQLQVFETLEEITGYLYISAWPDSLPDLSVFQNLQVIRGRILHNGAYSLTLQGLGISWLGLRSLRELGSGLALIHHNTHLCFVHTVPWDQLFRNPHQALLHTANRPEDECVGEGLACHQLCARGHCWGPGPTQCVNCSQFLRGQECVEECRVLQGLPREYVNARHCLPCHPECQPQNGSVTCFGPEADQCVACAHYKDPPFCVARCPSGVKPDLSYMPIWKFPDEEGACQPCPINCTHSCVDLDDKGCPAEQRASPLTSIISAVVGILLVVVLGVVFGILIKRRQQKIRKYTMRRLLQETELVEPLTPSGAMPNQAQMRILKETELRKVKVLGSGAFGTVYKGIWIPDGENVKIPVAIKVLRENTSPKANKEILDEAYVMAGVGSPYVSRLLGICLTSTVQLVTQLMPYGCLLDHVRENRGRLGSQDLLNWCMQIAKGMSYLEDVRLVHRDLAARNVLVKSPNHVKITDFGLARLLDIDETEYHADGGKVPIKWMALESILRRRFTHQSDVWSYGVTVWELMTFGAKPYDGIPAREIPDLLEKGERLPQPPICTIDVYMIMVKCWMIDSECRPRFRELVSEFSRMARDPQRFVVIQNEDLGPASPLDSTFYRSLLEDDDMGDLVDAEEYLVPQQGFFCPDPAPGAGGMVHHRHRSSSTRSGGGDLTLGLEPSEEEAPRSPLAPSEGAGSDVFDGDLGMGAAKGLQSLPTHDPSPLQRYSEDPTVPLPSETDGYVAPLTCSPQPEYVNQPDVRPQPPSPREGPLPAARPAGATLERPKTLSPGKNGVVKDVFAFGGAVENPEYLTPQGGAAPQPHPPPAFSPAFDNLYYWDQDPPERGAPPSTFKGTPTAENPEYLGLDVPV
Experiment [3] can be described thus: SK-BR-3 cell growth inhibitors, pilot screen, 24 h, human (AID 572;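 active = viability at or below 10% of carrier control in both of two separate runs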;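 also: compound exposure lasted between 18 and 24 h rather than exactly 24 h; 100% = carrier-treated control wells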). To be noted: SK-BR-3 viability, CellTiter-Glo luminescence, at 10 µM, stronger effect = lower value. In general terms: Cellular ATP, detected with luciferase, serves as a proxy for viable cell number.
A short description of experiment [4]: HUVEC growth inhibition – cell-based, human, primary screen (AID 575;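 active = viability at or below 30% in both replicate assays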;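 also: 100% = median of untreated cell wells with 0.1% DMSO on each plate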). To be noted: HUVEC proliferation, CellTiter-Glo luminescence, 72 h; at 10 µM; stronger effect = lower value. The procedure, abridged:
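Material: primary human umbilical vein endothelial cells / Schedule: 72 h exposure, 37 °C, 5% CO2, 30 min RT equilibration / Signal: ATP-based CellTiter-Glo luminescent read / Read-out basis: percent of median DMSO-control luminescence / Control set: 32 DMSO-only cell-control wells (high), 32 MePR drug-control wells (low) per plate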

A short description of experiment [5]: growth inhibitors of H69AR lung tumor, primary screen, human, duplicate replicates (AID 580;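 active = viability at or under a set limit in both replicates, limit being median viability minus 3 SD, cut at about 48% in these data, passing the limit was not always enough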;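 also: 100% = mean luminescence of untreated wells and 0% = no signal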). To be noted: H69AR lung tumor cells viability, ATP luminescence, 72 h; at 10 µM; stronger effect = lower value.
The nature of experiment [6]: reversal of MRP1-mediated doxorubicin resistance, pilot screen, H69AR cells, doxorubicin co-treatment (AID 601;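 active = viability loss from added drug above about 55%, and viability with drug at most 40%, in both replicates, limit read from the data, passing the limit was not always enough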). To be noted: CellTiter-Glo, 72 h, at 10 µM; for differential viability (reversal): stronger effect = higher value.
Experiment [7] can be described thus: 384-well plate pilot, post-Golgi transport modulator project, inhibition of yeast transport mutant growth (AID 636; in the data active = inhibition above about 31%). To be noted: absorbance 615 nm, about 18 h, stronger effect = higher value.
A short description of experiment [8]: growth suppression of yeast trafficking mutant, preliminary HTS, modulators of trafficking downstream of Golgi apparatus project, 1536-format plate, OD 615 nm (AID 637; in the data active = inhibition above about 30%). The note with it: yeast transport mutant growth, absorbance 615 nm, 18 h; stronger effect = higher value.
The mark [9] stands for this setting: H69AR cells + 2 uM doxorubicin, measured here: viability with 2 uM doxorubicin, stronger effect = lower value.
Setting [10] is: H69AR cells, compound alone cytotoxicity.

Active and inactive are the calls of the source.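 The calls were made as follows, unless noted: active = Her2 level under about 52% in both replicate screens, with viability over 70% of control (limit read from the data); inconclusive = Her2 under the limit in one screen only, or viability under 70%; inactive = Her2 level above the set limit.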

The term viability denotes a read-out of living cells in per cent, often relative to untreated cells. What is called inhibition is the drop in the measured response relative to a control, in per cent. On to `Clc1ccc(Cc2nn3c(-c4ccncc4)nnc3s2)cc1`, for which the viability in experiment [1] was 99.5%; in experiment [3], 99.5% (inactive); in experiment [4], 101% (inactive); in experiment [5], 96.9% (inactive); in experiment [6] (setting [9]), 97%; in experiment [6] (setting [10]), 96.9%. Besides, in experiment [2], the Her2 level is 107% (inactive). In addition, the differential viability (reversal) in experiment [6] (H69AR cells + 2 uM doxorubicin) is -0.11% (inactive). Further, the inhibition was -1.05% (inactive) in experiment [7] and 15.4% (inactive) in experiment [8].

As for `O=S(=O)(c1ccccc1)c1nc(-c2ccco2)oc1NCCCN1CCOCC1`, the viability was 91% in experiment [1]; 91% (inactive) in experiment [3]; 84.6% (inactive) in experiment [4]; 95.4% (inactive) in experiment [5]; 96.8% in experiment [6] (setting [9]); 95.4% in experiment [6] (setting [10]). Besides, the Her2 level in experiment [2] is 100% (inactive). For the same compound, in experiment [6] (H69AR cells + 2 uM doxorubicin), the differential viability (reversal) is -1.43% (inactive). Besides, the inhibition in experiment [7] was -1.73% (inactive); in experiment [8], -3.23% (inactive).

For `CCCCNC(=O)c1nc2ncc(Br)cn2n1`, the viability in experiment [1] is 108%; in experiment [3], 108% (inactive); in experiment [4], 100% (inactive); in experiment [5] it was 85.4% (inactive); in experiment [6] (setting [9]) it was 91.4%; in experiment [6] (setting [10]), 85.4%. Besides, the Her2 level in experiment [2] was 75% (inactive). Further, the differential viability (reversal) in experiment [6] (H69AR cells + 2 uM doxorubicin) was -5.97% (inactive). Moreover, the results for the inhibition in experiment [7] and in experiment [8] were -3.51% (inactive) and -2.3% (inactive), respectively.

With `O=C(COC(=O)C12CC3CC(CC(O)(C3)C1)C2)N1CCN(S(=O)(=O)c2ccc(Cl)cc2)CC1`, the viability is 87.5% in experiment [1]; 87.5% (inactive) in experiment [3]; 107% (inactive) in experiment [4]; 83.6% (inactive) in experiment [5]; 91.3% in experiment [6] (setting [9]); 83.6% in experiment [6] (setting [10]). Moreover, in experiment [2], the Her2 level was 85.5% (inactive). The differential viability (reversal) in experiment [6] (H69AR cells + 2 uM doxorubicin) was -7.7% (inactive). The inhibition in experiment [7] was -3.33% (inactive); in experiment [8] it was -4.17% (inactive).

As for `Cc1cc2c(s1)c1cnn(CC(=O)NCCc3ccccc3)c(=O)c1n2C`, the viability was 120% in experiment [1]; 120% (inactive) in experiment [3]; 118% (inactive) in experiment [4]; 87.1% (inactive) in experiment [5]; 82% in experiment [6] (setting [9]); 87.1% in experiment [6] (setting [10]). Also, the Her2 level in experiment [2] was 98.5% (inactive). In addition, the differential viability (reversal) in experiment [6] (H69AR cells + 2 uM doxorubicin) is 5.06% (inactive). For the same compound, the inhibition in experiment [7] is -5.81% (inactive); in experiment [8], -3.5% (inactive).

As for `NC(=O)CCS(=O)(=O)CCN1CCCCC1`, the viability is 93.5% in experiment [1]; 93.5% (inactive) in experiment [3]; 102% (inactive) in experiment [4]; 93.2% (inactive) in experiment [5]; 93.7% in experiment [6] (setting [9]); 93.2% in experiment [6] (setting [10]). Also, the Her2 level in experiment [2] is 86% (inactive). Also, in experiment [6] (H69AR cells + 2 uM doxorubicin), the differential viability (reversal) was -0.51% (inactive). The results for the inhibition in experiment [7] and in experiment [8] were -0.13% (inactive) and -2.95% (inactive), respectively.

On to `CCSc1nnc(NC(=O)c2csc(C)c2)s1`, for which the viability was 95% in experiment [1]; 95% (inactive) in experiment [3]; 81.2% (inactive) in experiment [4]; 87.7% (inactive) in experiment [5]; 95.3% in experiment [6] (setting [9]); 87.7% in experiment [6] (setting [10]). The Her2 level in experiment [2] was 83.5% (inactive). For the same compound, the differential viability (reversal) in experiment [6] (H69AR cells + 2 uM doxorubicin) was -7.62% (inactive). In addition, the inhibition in experiment [7] was -2.27% (inactive); in experiment [8], -5.41% (inactive).

Consider `CC(C)NC(=O)CSCc1ccccc1Cl`, for which the viability is 96% in experiment [1]; 96% (inactive) in experiment [3]; 86.8% (inactive) in experiment [4]; 94.8% (inactive) in experiment [5]; 76.8% in experiment [6] (setting [9]); 94.8% in experiment [6] (setting [10]). The Her2 level in experiment [2] is 95% (inactive). Besides, the differential viability (reversal) in experiment [6] (H69AR cells + 2 uM doxorubicin) is 18% (inactive). Also, the inhibition in experiment [7] is -3.33% (inactive); in experiment [8], 0.97% (inactive).

For the compound `O=C(CSc1nc2ccccc2s1)N1CCOCC1`, the viability is 119% in experiment [1]; 119% (inactive) in experiment [3]; 83.6% (inactive) in experiment [4]; 90.4% (inactive) in experiment [5]; 97.1% in experiment [6] (setting [9]); 90.4% in experiment [6] (setting [10]). Further, the Her2 level in experiment [2] is 106% (inactive). In addition, the differential viability (reversal) in experiment [6] (H69AR cells + 2 uM doxorubicin) is -6.72% (inactive). In addition, the values for the inhibition in experiment [7] and in experiment [8] were -2.27% (inactive) and -9.03% (inactive), respectively.

Consider `COc1ccccc1NC(=O)C1=C(C)Nc2ncnn2C1c1ccc(C)o1` (stereo not given), for which the viability in experiment [1] was 87.5%; in experiment [3], 87.5% (inactive); in experiment [4], 104% (inactive); in experiment [5], 99.3% (inactive); in experiment [6] (setting [9]), 87.6%; in experiment [6] (setting [10]), 99.3%. The Her2 level in experiment [2] was 99% (inactive). In experiment [6] (H69AR cells + 2 uM doxorubicin), the differential viability (reversal) was 11.7% (inactive). Further, the inhibition was -0.26% (inactive) in experiment [7] and -2.79% (inactive) in experiment [8].

Consider `Oc1cnc2ccccc2c1CN1CCOCC1`, for which the viability is 98.5% in experiment [1]; 98.5% (inactive) in experiment [3]; 113% (inactive) in experiment [4]; 101% (inactive) in experiment [5]; 104% in experiment [6] (setting [9]); 101% in experiment [6] (setting [10]). Further, the Her2 level in experiment [2] is 92% (inactive). In addition, the differential viability (reversal) in experiment [6] (H69AR cells + 2 uM doxorubicin) is -2.39% (inactive). The inhibition in experiment [7] is -3.16% (inactive); in experiment [8], -0.16% (inactive).

For `COCCN1C(=O)C(=O)/C(=C(/O)c2ccc(OC(C)C)cc2)C1c1cccnc1` (stereo not given), the viability in experiment [1] is 94.5%; in experiment [3], 94.5% (inactive); in experiment [4], 89.7% (inactive); in experiment [5], 92.6% (inactive); in experiment [6] (setting [9]), 87.4%; in experiment [6] (setting [10]), 92.6%. The Her2 level in experiment [2] was 86.5% (inactive). The differential viability (reversal) in experiment [6] (H69AR cells + 2 uM doxorubicin) was 5.24% (inactive). In addition, the inhibition in experiment [7] is -3.55% (inactive); in experiment [8], 3.33% (inactive).

For the compound `COC(=O)c1cc(OC)c(OC)cc1NC(=O)CCC1CCCC1`, the viability in experiment [1] is 103%; in experiment [3], 103% (inactive); in experiment [4], 88.8% (inactive); in experiment [5], 102% (inactive); in experiment [6] (setting [9]), 106%; in experiment [6] (setting [10]), 102%. Moreover, the Her2 level in experiment [2] is 95% (inactive). In experiment [6] (H69AR cells + 2 uM doxorubicin), the differential viability (reversal) was -3.46% (inactive). For the same compound, the results for the inhibition in experiment [7] and in experiment [8] were 0.39% (inactive) and 9.05% (inactive), respectively.

In the case of `O=C(C1CCCN(S(=O)(=O)c2cccs2)C1)N1CCc2ccccc2C1` (stereo not given), the viability in experiment [1] was 83%; in experiment [3], 83% (inactive); in experiment [4], 83.4% (inactive); in experiment [5], 85.3% (inactive); in experiment [6] (setting [9]), 91.7%; in experiment [6] (setting [10]), 85.3%. For the same compound, in experiment [2], the Her2 level is 75.5% (inactive). Further, the differential viability (reversal) in experiment [6] (H69AR cells + 2 uM doxorubicin) was -6.37% (inactive). Further, the inhibition is -4% (inactive) in experiment [7] and 3.28% (inactive) in experiment [8].

Regarding `COC(=O)c1ccccc1NC(=O)c1cc(-c2ccc(OC)c(OC)c2)on1`, the viability was 99% in experiment [1]; 99% (inactive) in experiment [3]; 114% (inactive) in experiment [4]; 77.8% (inactive) in experiment [5]; 72% in experiment [6] (setting [9]); 77.8% in experiment [6] (setting [10]). Besides, in experiment [2], the Her2 level was 90.5% (inactive). In addition, the differential viability (reversal) in experiment [6] (H69AR cells + 2 uM doxorubicin) is 5.72% (inactive). For the same compound, the results for the inhibition in experiment [7] and in experiment [8] were -7.57% (inactive) and -8% (inactive), respectively.

For the compound `O=C(CN1C(=O)CSC1=O)Nc1ccc(N2CCOCC2)cc1`, the viability in experiment [1] was 96.5%; in experiment [3] it was 96.5% (inactive); in experiment [4], 88.1% (inactive); in experiment [5], 101% (inactive); in experiment [6] (setting [9]), 94.7%; in experiment [6] (setting [10]), 101%. Also, the Her2 level in experiment [2] was 122% (inactive). In experiment [6] (H69AR cells + 2 uM doxorubicin), the differential viability (reversal) was 5.88% (inactive). For the same compound, the inhibition in experiment [7] is 1.07% (inactive); in experiment [8], 16.4% (inactive).
